High-throughput results (PubChem)
V1aR counter: agonists of human V1a receptor, primary screen, counter-screen for OXTR agonist project, fluorescence, CHO-V1R cells. Vasopressin V1a receptor (Homo sapiens), P37288. Fluo-8 calcium fluorescence, agonist mode; 0% DMSO, 100% 3 nM vasopressin. activation, % at 3 µM. 0.25% of 320,000 active;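 active = activation above the mean activation of all tested compounds plus 3 SD, per screening run, cut at about 20% in these data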;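 note: signal is peak over basal fluorescence ratio across a 100 second FLIPR read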
OX1R antag-1: antagonists of human orexin 1 receptor (OX1R). 1.8% of 330,000 active. inhibition, % at 6.6 µM. AID 485270, 2010. OX1R-expressing cells, FRET antagonist read-out; in the data active = inhibition mostly above about 38%, no sharp cut-off; inactive = mostly below about 40%;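 note: 0% = agonist challenge alone and 100% = reference antagonist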
Target sequence (O43613 whole entry, looked up): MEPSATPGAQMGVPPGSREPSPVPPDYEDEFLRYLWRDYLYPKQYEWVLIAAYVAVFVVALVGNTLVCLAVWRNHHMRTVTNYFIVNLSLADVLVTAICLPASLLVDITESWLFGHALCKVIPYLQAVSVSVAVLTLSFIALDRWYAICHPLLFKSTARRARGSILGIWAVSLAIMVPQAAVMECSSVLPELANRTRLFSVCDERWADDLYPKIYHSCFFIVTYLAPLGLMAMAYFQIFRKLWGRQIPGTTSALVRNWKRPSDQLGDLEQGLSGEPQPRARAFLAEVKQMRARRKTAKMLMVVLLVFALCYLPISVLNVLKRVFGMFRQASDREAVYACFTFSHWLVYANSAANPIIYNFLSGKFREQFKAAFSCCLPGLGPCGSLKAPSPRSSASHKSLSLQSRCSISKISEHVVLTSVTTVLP
OX1R antag-2: OX1R (HCRTR1) antagonists, primary screen, fluorescence, CHO/OX1R cells, Fluo-8 calcium, orexin A; Orexin/Hypocretin receptor type 1 (Homo sapiens), O43613; inhibition, % at 5 µM; 0.43% of 330,000 active; AID 434989, 2010; Fluo-8 calcium fluorescence;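 active = inhibition above its plate's threshold, mean inhibition of all tested compounds on the plate plus 3 SD, cut at about 37% in these data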;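 note: 0% = orexin A challenge wells and 100% = SB-334867-A antagonist wells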
OXTR potentiate: human OXTR potentiators, primary screen, fluorescence, CHO-OTR cells, Fluo-8 calcium; activation, % at 3 µM; AID 2445, 2010; 0.061% of 320,000 active; Fluo-8 calcium fluorescence, potentiator mode; 0% = oxytocin EC15, 100% = EC100; Oxytocin receptor (Homo sapiens), P30559;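 active = activation above that plate's cutoff, the mean activation of tested compounds plus 3 SD, cut at about 6.6% in these data, passing the limit was not always enough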;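 note: 100% uses oxytocin at 75 nM as the full agonist control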
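Material: CHO-OTR cells, human receptor; compound dosing: single dose, 3.0 µM nominal final compound concentration; schedule: 6 min compound pre-incubation at room temperature, 100 s kinetic read; measured by: kinetic Fluo-8 calcium fluorescence; read-out basis: % activation vs EC15 and EC100 oxytocin; controls: EC15 oxytocin alone as 0%, 75 nM oxytocin as 100%; replicates: singlicate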
OXTR ag: human OXTR agonists, primary screen, fluorescence, CHO-OTR cells, Fluo-8 calcium | Oxytocin receptor (Homo sapiens), P30559 | Fluo-8 calcium fluorescence; normalized: DMSO 0%, oxytocin 100% | activation, % at 3 µM | 0.32% of 320,000 active;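 active = activation above the mean of all tested compounds plus 3 SD, cutoff set per screening run, cut at about 20% in these data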;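 note: peak over basal fluorescence ratio from a 100 s FLIPR kinetic read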
CHO parental Ca: ATP-evoked calcium signal inhibitors, parental CHO, primary screen, counter-screen for OX1R antagonist project, cell-based, fluorescence, Fluo-8 calcium dye; parental CHO-K1, ATP-induced calcium, Fluo-8 fluorescence; 0.63% of 330,000 active; inhibition, % at 5.6 µM;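 active = inhibition above that plate's mean sample inhibition plus 3 SD, cut at about 26% in these data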;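 note: 0% = ATP-challenged DMSO wells and 100% = DMSO wells without ATP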
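test system = CHO parental line | reagent = ATP stimulus | measured by = intracellular calcium via Fluo-8 no-wash fluorescent dye | control set = ATP and no-ATP DMSO wells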
* hit, by the source's call; . = no result given. Sampled rows, rich in hits. Any-hit rate of the full collection: about 2.6%.

SMILES	V1aR counter	OX1R antag-1	OX1R antag-2	OXTR potentiate	OXTR ag	CHO parental Ca
NS(=O)(=O)c1ccc(CCNC(=O)c2ccc([N+](=O)[O-])s2)cc1	1.5	65.8*	0.2	-12.9	-0.3	21.6
COc1ccccc1CNC(=O)CN(c1ccc(C)cc1)S(=O)(=O)c1c(C)noc1C	4.2	71.0*	4.8	-12.7	1.7	-27.4
CCOC(=O)C1CCCN(C(=O)CSCc2ccccc2)C1 (centres undefined)	1.0	9.6	-17.1	-10.2	1.3	-22.8
COc1ccc(NC(=O)CSc2nnc(-c3ccccc3)n2N)cc1	-0.8	7.9	-23.8	-6.1	0.4	-7.8
O=C(NCc1ccco1)Nc1ccc(Br)cc1	2.9	26.9	-0.5	-9.5	1.6	8.8
CCCCNC(=O)c1sc(=S)n2c1[nH]c(=O)c1ccc(C(=O)NCCc3ccc(OC)c(OC)c3)cc12	0.7	5.6	-28.2	-6.6	-0.8	-6.4
O=C(Nc1cccnc1)c1ccc([N+](=O)[O-])cc1Cl	0.3	55.6*	-17.5	-5.4	0.1	-5.7
O=C(NCc1n[nH]c(=O)c2ccccc12)C1CC(=O)N(c2ccc(Cl)cc2)C1 (centres undefined)	-1.0	12.5	14.0	-13.6	-2.3	-5.3
CCc1c(C(=O)Nc2ccc(OC)c(Cl)c2)[nH]c(C)c1C(C)=O	14.1	89.1*	49.5*	-7.2	16.6	32.2*
COc1cc(C(=S)N2CCOCC2)cc(OC)c1OC(=O)c1cccc(C)c1	0.1	65.6*	20.5	-13.8	-2.1	-16.0
CC(C)COC(=O)c1cccc2c1-c1ccccc1/C2=N\O	0.4	18.0	-8.9	-19.5	-1.2	41.2*
O=C(Nc1ccc(OC(F)(F)F)cc1)Nc1cccc([N+](=O)[O-])c1	11.0	78.5*	36.0	-12.9	10.3	73.5*
CCOc1cc(CNCc2ccccc2)ccc1OCc1ccc(Cl)cc1	27.7*	-13.3	69.0*	-20.2	25.8*	92.1*
COc1ccc(OCC(=O)Nc2nc3ccccc3[nH]2)cc1	0.2	13.9	-31.6	-1.2	-0.7	-11.8
COc1ccc(OCCCC(=O)Nc2cc([N+](=O)[O-])ccc2C)cc1	4.1	29.4	-22.6	-10.0	-0.9	0.3
CCN(CC)CCNC(=O)c1ccc2c(c1NCCO)C(=O)c1ccccc1C2=O	1.0	88.6*	-20.5	-3.0	0.0	-15.2
O=C(c1cccc(Cl)c1)N(Cc1ccco1)C1CCS(=O)(=O)C1 (centres undefined)	0.5	2.2	-11.2	0.8	0.5	-2.7
Nc1ccccc1O	0.5	32.4*	-7.2	-4.8	1.1	-15.9
Cc1ccc(-c2csc(NC(=O)c3cc([N+](=O)[O-])ccc3N3CCOCC3)n2)cc1	0.7	0.4	-9.0	0.4	-0.7	1.5
COCCn1c(C)cc(C(=O)CN2C(=O)NC3(CCCCCC3)C2=O)c1C	0.1	29.6*	-11.0	-4.8	-0.9	-1.7
CC(=O)Nc1ccc(NC(=O)Nc2cccc(Cl)c2)cc1	0.1	-1.6	-23.8	-8.8	0.5	-5.4
COc1ccc(/C=C/C(=O)Nc2ccc(C)c(S(=O)(=O)N3CCOCC3)c2)cc1	7.9	10.2	6.9	-11.3	9.9	-11.2
Cc1cc(-c2ccccc2C(=O)O)on1	0.3	21.2	-9.8	-13.5	0.5	4.5
Cc1cc(CNC(=O)C(C)n2cc([N+](=O)[O-])cn2)c2ccccc2n1 (centres undefined)	-0.5	68.7*	13.2	-19.1	-1.1	-26.7
O=C(CN(c1ccccc1)S(=O)(=O)c1ccccc1)NCCSCc1ccco1	-0.3	56.6*	-7.8	-7.9	-0.5	-12.1
SMILES	V1aR counter	OX1R antag-1	OX1R antag-2	OXTR potentiate	OXTR ag	CHO parental Ca
Cc1ccc(NC(=O)C(c2ccccc2)N2CCN(CC(=O)N3CCOCC3)CC2)cc1Cl (centres undefined)	1.5	2.8	2.3	-9.8	0.5	-10.1
COc1cccc(CNC(=O)Cc2csc(NC(=O)Nc3ccccc3OC)n2)c1	0.8	42.3*	-19.6	-6.5	-0.1	-14.4
Cc1ccc(/C=C2\CCC3=C2OC(N)=C(C#N)C3c2ccc(C)cc2)cc1 (centres undefined)	42.8*	2.5	48.0*	-24.0	23.3*	40.7*
CN(CCCNC(=O)Cn1c(=O)c2cccn2c2ccccc21)Cc1ccccc1	-0.1	32.7	-17.3	0.0	-0.6	-22.6
O=C(OCCCN=C1NS(=O)(=O)c2ccccc21)c1ccc([N+](=O)[O-])cc1	0.8	50.9*	-5.8	-13.4	0.9	-4.3
CCCCc1ccc(NC(=O)c2ccc(N(C)S(C)(=O)=O)cc2)cc1	6.2	16.6	10.2	-6.5	15.5	68.7*
O=C(Nc1cccc2ccccc12)c1ccccc1NS(=O)(=O)c1cccc2cccnc12	4.2	64.9	14.7	-9.0	-0.2	-16.6
O=[N+]([O-])c1cccc(-c2nnc(-c3ccccc3)o2)c1	-0.6	24.0	-7.0	-13.4	-2.2	-3.6
O=C(O)c1cccc(Cn2c(Cl)c(/C=N/NC(=O)c3ccco3)sc2=O)c1	0.2	22.8	-16.9	-0.6	-0.8	-16.1
O=C(C[n+]1cc2ccccc2c2ccccc21)c1ccccc1	-0.3	56.3*	-1.0	-2.4	-0.8	-13.4
Cc1nnc(C)n1N1C(=O)c2cccc3cccc(c23)C1=O	1.4	18.6	-6.8	7.2	1.7	-4.0
COC(=O)c1cc(C(=O)OCC(=O)NC2CCCC2)cc([N+](=O)[O-])c1	-0.2	33.9	-12.6	-1.1	-0.5	0.7
O=[N+]([O-])c1ccc(-n2nnnc2-c2ccccc2)cc1	-0.5	54.1*	-1.6	-10.4	-0.4	-1.3
CCOC(=O)CCN(c1ccccc1)S(=O)(=O)c1ccc(-c2ccc(=O)[nH]n2)s1	-0.1	16.8	-12.6	-16.6	-1.6	-32.5
CC1(C(=O)NNC(=O)c2cccc([N+](=O)[O-])c2)CC1(Br)Br (centres undefined)	0.1	42.4*	-16.8	-6.2	-1.5	-23.1
CC(=O)c1c(-c2ccccc2)c2cc(Cl)ccc2[nH]c1=O	-0.9	66.7*	2.2	-5.5	-0.5	-18.8
CCC(C)c1ccc(C(C)NC(=S)NCc2ccc(F)cc2)cc1 (centres undefined)	6.1	13.7	9.2	-15.3	2.2	18.3
